Results reported in ChEMBL document CHEMBL1240328, “Selective compounds define Hsp90 as a major inhibitor of apoptosis in small-cell lung cancer” (Nat Chem Biol, 2007).
Activity calls are given as the source filed them. The rule behind the calls is not given here.

Key:
[1] = target: Heat shock protein HSP 90-beta (Homo sapiens) (UniProt P08238); assay: Inhibition of HSP90-mediated antiapoptotic activity in human NCI-H526 cells assessed as disruption of protein-Apaf-1 complex at 20 uM after 24 hrs by Western blot analysis; type: cell-based
Chain of Heat shock protein HSP 90-beta (Homo sapiens) (P08238 whole entry): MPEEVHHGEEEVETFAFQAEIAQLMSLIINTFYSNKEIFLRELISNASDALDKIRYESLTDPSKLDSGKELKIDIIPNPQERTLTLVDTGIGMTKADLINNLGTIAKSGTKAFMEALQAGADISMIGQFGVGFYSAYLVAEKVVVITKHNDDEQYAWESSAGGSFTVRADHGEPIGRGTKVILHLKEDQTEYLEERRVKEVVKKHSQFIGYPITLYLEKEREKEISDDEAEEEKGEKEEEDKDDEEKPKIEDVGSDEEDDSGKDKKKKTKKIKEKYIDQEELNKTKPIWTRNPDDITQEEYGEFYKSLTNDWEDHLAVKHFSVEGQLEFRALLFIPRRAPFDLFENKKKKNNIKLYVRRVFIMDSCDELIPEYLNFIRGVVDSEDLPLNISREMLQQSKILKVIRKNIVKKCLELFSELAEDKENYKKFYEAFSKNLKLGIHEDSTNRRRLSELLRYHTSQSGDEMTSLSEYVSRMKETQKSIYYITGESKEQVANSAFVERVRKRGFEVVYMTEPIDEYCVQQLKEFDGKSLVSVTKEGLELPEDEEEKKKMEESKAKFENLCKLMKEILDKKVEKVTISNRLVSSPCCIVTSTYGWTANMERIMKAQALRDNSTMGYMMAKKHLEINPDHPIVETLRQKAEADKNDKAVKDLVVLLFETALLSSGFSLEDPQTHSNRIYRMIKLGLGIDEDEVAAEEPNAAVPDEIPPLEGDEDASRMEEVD
In short: (§1)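 NCI-H526 cells treated for 24 h with vehicle or inhibitors (20 µM or 50 µM). Proteins isolated with Apaf-1-specific antibody and whole lysates analysed by western blot. n = 3.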

[2] = test system: SK-BR-3; assay: Inhibition of HSP70-mediated antiapoptotic activity in human SKBR3 cells assessed as release of Apaf-1 from chaperon complex after 24 hrs by Western blot analysis; type: cell-based
In short: (§2)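 SKBr3 cells were treated for 24 h. Lysates were probed by western blot for caspase-3 and PARP cleavage. Apaf-1 complexes were pulled down with Apaf-1 antibody (with control IgG) and immunoblotted.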

[3] = target: Heat shock protein HSP 90-beta (Homo sapiens) (UniProt P08238); assay: Inhibition of HSP90-mediated antiapoptotic activity in human SKBR3 cells assessed as induction of cell growth arrest at 20 uM after 24 hrs by propidium iodide staining-based flow cytometry; settings: SK-BR-3
[4] = target: Heat shock protein HSP 90-beta (Homo sapiens) (UniProt P08238); assay: Inhibition of HSP90-mediated antiapoptotic activity in human NCI-H526 cells assessed as induction of cell death at 10 uM after 72 hrs by propidium iodide staining-based flow cytometry in presence of broad-spectrum caspase inhibitor Boc-D-FMK
In short: (§3)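 NCI-H526 cells pretreated for 3 h with Boc-D-FMK (100 µM), then exposed to 10 µM for 72 h. Flow cytometry after JC-1 staining for mitochondrial potential and after propidium iodide staining for DNA content. n = 3.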

[5] = target: Heat shock protein HSP 90-beta (Homo sapiens) (UniProt P08238); assay: Inhibition of HSP90-mediated antiapoptotic activity in human MCF7 cells assessed as induction of cell growth arrest at 100 uM after 24 hrs by propidium iodide staining-based flow cytometry
[6] = target: Heat shock protein HSP 90-beta (Homo sapiens) (UniProt P08238); assay: Inhibition of HSP90-mediated antiapoptotic activity in human NCI-N417 cells assessed as subG1 accumulation at 5 uM after 72 hrs by propidium iodide staining-based flow cytometry; type: cell-based; settings: NCI-H417
In short: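 Asynchronously growing cells were treated with compound, stained with propidium iodide and analysed by flow cytometry. The read-out was the percentage of cells with sub-G1 DNA content.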

[7] = target: Heat shock protein HSP 90-beta (Homo sapiens) (UniProt P08238); assay: Inhibition of HSP90-mediated antiapoptotic activity in human NCI-H526 cells assessed as induction of Akt degradation at 20 uM after 24 hrs by Western blot analysis; type: cell-based
[8] = target: Heat shock protein HSP 90-beta (Homo sapiens) (UniProt P08238); assay: Inhibition of HSP90-mediated antiapoptotic activity in human NCI-H187 cells assessed as subG1 accumulation at 15 uM after 72 hrs by propidium iodide staining-based flow cytometry; type: cell-based
In short: (§4)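 SCLC cells treated for 72 h with graded doses. Mitochondrial membrane potential read by flow cytometry after JC-1 staining, with green-only emission indicating depolarization. Sub-G1 DNA content read after propidium iodide staining. CCCP used as positive control. n = 3 repeat experiments.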

[9] = test system: SK-BR-3; assay: Inhibition of HSP70-mediated antiapoptotic activity in human SKBR3 cells assessed as induction of cell growth arrest after 72 hrs by propidium iodide staining-based flow cytometry
[10] = target: Heat shock protein HSP 90-beta (Homo sapiens) (UniProt P08238); assay: Inhibition of HSP90-mediated antiapoptotic activity in human NCI-H526 cells assessed as disruption of protein-Apaf-1 complex at 50 uM after 24 hrs by Western blot analysis; type: cell-based; in short: as §1
[11] = target: Heat shock protein HSP 90-beta (Homo sapiens) (UniProt P08238); assay: Inhibition of HSP90-mediated antiapoptotic activity in human NCI-H526 cells assessed as mitochondrial membrane depolarization at 10 uM after 72 hrs by JC-1 staining-based flow cytometry in presence of broad-spectrum caspase inhibitor Boc-D-FMK; type: cell-based; in short: as §3
[12] = target: Heat shock protein HSP 90-beta (Homo sapiens) (UniProt P08238); assay: Inhibition of HSP90-mediated antiapoptotic activity in human SKBR3 cells assessed as induction of caspase-9 cleavage at 50 uM after 24 hrs by Western blot analysis; type: cell-based; settings: SK-BR-3
In short: (§5)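 SKBr3 cells at 60–70% confluence were exposed to drug or DMSO vehicle. Lysis was in 50 mM Tris pH 7.4, 150 mM NaCl, 1% NP-40, with protein measured by BCA. Lysates of 20–100 µg were run on SDS-PAGE, blotted to nitrocellulose, probed with primary antibodies and detected with a peroxidase-conjugated secondary (1:5,000). Loading was checked with β-actin or PI(3)K p85.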

[13] = target: Heat shock protein HSP 90-beta (Homo sapiens) (UniProt P08238); assay: Inhibition of HSP90-mediated antiapoptotic activity in human SKBR3 cells assessed as induction of caspase-3 cleavage at 20 uM after 24 hrs by Western blot analysis; type: cell-based; settings: SK-BR-3; in short: as §5
[14] = target: Heat shock protein HSP 90-beta (Homo sapiens) (UniProt P08238); assay: Inhibition of HSP90-mediated antiapoptotic activity in human SKBR3 cells assessed as induction of PARP cleavage at 20 uM after 24 hrs by Western blot analysis; type: cell-based; settings: SK-BR-3; in short: as §5
[15] = target: Heat shock protein HSP 90-beta (Homo sapiens) (UniProt P08238); assay: Inhibition of HSP90-mediated antiapoptotic activity in human NCI-H526 cells assessed as reduction in BAD phosphorylation at 50 uM after 24 hrs by Western blot analysis; type: cell-based
[16] = test system: SK-BR-3; assay: Inhibition of HSP70-mediated antiapoptotic activity in human SKBR3 cells assessed as increase in caspase-3 activity after 24 hrs by Western blot analysis; type: cell-based
[17] = target: Heat shock protein HSP 90-beta (Homo sapiens) (UniProt P08238); assay: Inhibition of HSP90-mediated antiapoptotic activity in human NCI-H526 cells assessed as induction of Akt degradation at 10 uM after 24 hrs by Western blot analysis; type: cell-based
[18] = target: Heat shock protein HSP 90-beta (Homo sapiens) (UniProt P08238); assay: Inhibition of HSP90-mediated antiapoptotic activity in human SKBR3 cells assessed as induction of PARP cleavage at 50 uM after 24 hrs by Western blot analysis; type: cell-based; settings: SK-BR-3; in short: as §5
[19] = target: Heat shock protein HSP 90-beta (Homo sapiens) (UniProt P08238); assay: Inhibition of HSP90-mediated antiapoptotic activity in human NCI-H187 cells assessed as subG1 accumulation at 25 uM after 72 hrs by propidium iodide staining-based flow cytometry; type: cell-based; in short: as §4
[20] = target: Heat shock protein HSP 90-beta (Homo sapiens) (UniProt P08238); assay: Inhibition of HSP90-mediated antiapoptotic activity in human NCI-H526 cells assessed as increase in caspase-3 activity at 10 uM after 24 hrs by Western blot analysis; type: cell-based
[21] = target: Heat shock protein HSP 90-beta (Homo sapiens) (UniProt P08238); assay: Inhibition of HSP90-mediated antiapoptotic activity in human NCI-H526 cells assessed as reduction in BAD phosphorylation at 10 uM after 24 hrs by Western blot analysis; type: cell-based
[22] = test system: SK-BR-3; assay: Inhibition of HSP70-mediated antiapoptotic activity in human SKBR3 cells assessed as induction of caspase-3 cleavage after 24 hrs by Western blot analysis; type: cell-based; in short: as §2
[23] = target: Heat shock protein HSP 90-beta (Homo sapiens) (UniProt P08238); assay: Inhibition of HSP90-mediated antiapoptotic activity in human NCI-H526 cells assessed as induction of caspase-9 cleavage at 10 uM after 24 hrs by Western blot analysis; type: cell-based
In short: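 NCI-H526 cells at 60–70% confluence were exposed to drug or DMSO for 24 h. Lysed in 50 mM Tris pH 7.4, 150 mM NaCl, 1% NP-40, with protein measured by BCA. 20–100 µg run on SDS-PAGE and blotted to nitrocellulose. Probed with cleaved-protein antibodies and peroxidase secondary at 1:5,000, with β-actin as loading control.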

[24] = target: Heat shock protein HSP 90-beta (Homo sapiens) (UniProt P08238); assay: Inhibition of HSP90-mediated antiapoptotic activity in human SKBR3 cells assessed as induction of cell growth arrest at 100 uM after 24 hrs by propidium iodide staining-based flow cytometry; settings: SK-BR-3
[25] = target: Heat shock protein HSP 90-beta (Homo sapiens) (UniProt P08238); assay: Inhibition of HSP90-mediated antiapoptotic activity in human NCI-H526 cells assessed as increased association between caspase-9 and Apaf-1 at 20 uM after 1 hr by Western blot analysis

Activity [1]: inactive
Activity [3]: inactive
Activity [5]: Active
Activity [6]: inactive
Activity [7]: inactive
Activity [8]: inactive
Activity [10]: inactive
Activity [11]: inactive
Activity [12]: inactive
Activity [13]: inactive
Activity [14]: inactive
Activity [15]: inactive
Activity [17]: inactive
Activity [18]: inactive
Activity [19]: inactive
Activity [20]: inactive
Activity [21]: inactive
Activity [23]: inactive
Activity [24]: Active
Activity [25]: inactive
SMILES: O=CN1CC/C(=C/c2ccc3c(c2)OCO3)C1=O
inhibition [2]: inactive
Activity [4]: inactive
inhibition [9]: Active
inhibition [16]: Active
inhibition [22]: Active
